Shown are actives, neighbours in structure and some others; about 2.3% of the full set was active somewhere.
SIAE primary: human SIAE inhibition, primary screen; inhibition, % at 9.66 µM; Q9HAT2; SIAE FP-Rh probe binding, fluorescence polarization; 370,000 compounds, 0.69% hits; AID 1053197;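 active = inhibition above a cutoff: mean of compounds within the control limits plus 3 SD of those, cut at about 17% in these data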;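 also: 0% = plate median of compound wells and 100% = probe without SIAE protein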
HTRA1 inhibitor: blocks human HTRA1 serine peptidase; Q92743; recombinant HTRA1, FP-rhodamine activity-based probe, fluorescence polarization; inhibition, % at 5.96 µM; 340,000 compounds, 0.5% hits; in the data active = inhibition above about 36%;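 also: 0% = enzyme with DMSO and 100% = wells lacking enzyme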
Target sequence (Q92743 whole entry, looked up): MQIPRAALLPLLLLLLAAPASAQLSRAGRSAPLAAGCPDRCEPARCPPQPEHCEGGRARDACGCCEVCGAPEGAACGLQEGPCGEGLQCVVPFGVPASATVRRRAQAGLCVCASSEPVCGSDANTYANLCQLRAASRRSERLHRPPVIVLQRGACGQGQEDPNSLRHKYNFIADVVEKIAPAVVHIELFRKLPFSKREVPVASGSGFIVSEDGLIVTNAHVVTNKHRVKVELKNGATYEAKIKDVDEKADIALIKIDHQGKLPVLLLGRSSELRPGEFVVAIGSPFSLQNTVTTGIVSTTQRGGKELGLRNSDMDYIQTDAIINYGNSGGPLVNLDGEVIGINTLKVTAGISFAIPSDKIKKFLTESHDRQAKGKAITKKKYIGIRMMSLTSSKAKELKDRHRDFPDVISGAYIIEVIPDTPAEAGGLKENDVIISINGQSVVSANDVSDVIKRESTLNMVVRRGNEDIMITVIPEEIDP
ABHD4 inh: ABHD4 (mouse) inhibition, primary FP screen. inhibition, % at 8.92 µM. 370,000 compounds, 0.54% hits. Q8VD66. purified mABHD4, FP-Rh probe fluorescence polarization;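 active = inhibition exceeding the mean over every tested compound plus 3 SD, cut at about 30% in these data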;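 also: 0% = plate median of compound wells and 100% = S159A mutant with DMSO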
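Material: mouse ABHD4 enzyme, wild type; Benchmarks: S159A mutant high control, sample median low control; Buffer or medium: HEPES pH 7.0, NaCl, Pluronic buffer; Signal: fluorescence polarization; Read-out: percent inhibition of probe binding, normalized to plate controls; Timing: pre-incubation 45 min, probe exposure 60 min, at 25 °C; Dosing: 8.92 µM, single dose.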
TCR-CD3 inh: human TCR-CD3 binding inhibition; inhibition, % at 9.4 µM; 360,000 compounds, 0.37% hits; TAMRA-labeled TCR probe fluorescence, biochemical; in the data active = inhibition above about 19%;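 also: recombinant mutant TCR 2C K166C tagged with TAMRA read by polarization; 0% = receptor in buffer alone and 100% = receptor with positive control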
pPAFAH inh: pPAFAH (human) enzyme inhibition | recombinant pPAFAH, FP-rhodamine probe fluorescence polarization | AID 463082 | 330,000 compounds, 1.5% hits | inhibition, % at 3.39 µM | Q13093;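 active = inhibition above the mean inhibition across the screen plus 3 SD, cut at about 25% in these data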;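 also: inhibitors block binding of the rhodamine activity-based probe so polarization drops; 0% = enzyme with DMSO and 100% = wells lacking pPAFAH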
SIAE inh conf: human SIAE inhibition, confirmation; shares compounds with SIAE primary; SIAE FP-Rh activity-based probe, fluorescence polarization; inhibition, % at 9.66 µM; 2,300 compounds, 13% hits;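 active = mean inhibition of the replicates above the hit cutoff set in the primary screen, cut at about 17% in these data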;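 also: 0% = SIAE with DMSO and probe and 100% = probe without SIAE; inhibitors lower polarization as more probe stays unbound to SIAE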
Active calls of the source: *; · = not tested or not shown; ! = not confirmed by another sample.

SMILES	SIAE primary	HTRA1 inhibitor	ABHD4 inh	TCR-CD3 inh	pPAFAH inh	SIAE inh conf
C=CCOC(=O)C1=C(C)NC(SCC(=O)NC(=O)OCC)=C(C#N)C1c1cccnc1 (stereo not drawn)	18*!	3	5	-6	-4	0
NC(=S)Nc1cccc2cc3ccccc3cc12	19*	27	25	-2	19	7
Cc1cccc(C)c1OCC(=O)N/N=C/c1cc2c(cc1[N+](=O)[O-])OCO2	-2	2	1	5	6	·
O=C(O)CSCC(=O)N1CCN(S(=O)(=O)c2ccccc2)CC1	21*	6	3	-4	0	-1
C=CCn1c(SCc2nc3sc(C(=O)O)c(C)c3c(=O)[nH]2)nnc1-c1ccccc1	1	7	-5	8	3	·
CCOC(=O)c1c(C)[nH]c(O)c1C=Nc1ccccc1	22*	16	4	6	0	3
O=C(COC(=O)c1cnccn1)N=c1sccn1Cc1ccccc1Cl	20*	0	1	12	9	-3
O=C(CNC(=O)C1CCCCC1)Nc1ccccc1Cl	80*	8	-6	5	1	-1
C#CCNC(=O)C[C@H]1C[C@@]2(C(=O)OC)C(=C[C@H](C3CCCC3)O[C@@H]2C)N(Cc2ccco2)C1=O	-4	·	3	·	·	·
CCCCn1c(N)c(N(C(=O)CSc2nnnn2-c2ccccc2)C2CCCC2)c(=O)[nH]c1=O	22*	-2	1	-8	-3	16
COc1cccc(OC(C)CCN2CCC(C(O)(c3ccccc3)c3ccccc3)CC2)c1 (stereo not drawn)	-6	·	5	·	·	·
O=C(CN(Cc1ccc(Br)cc1)S(=O)(=O)c1ccccc1)NCC1CCCO1 (stereo not drawn)	18*	-2	-7	-6	0	16
CN1CCN(c2ccc(CNC(=O)c3ccc(-c4ccc(F)c(F)c4)c4ccoc34)cc2)CC1	19*	·	6	10	·	7
O=C(O)c1c(Cl)cccc1Nc1ccccc1	9	·	0	8	·	·
CC(C)=C1C2CCC1C(C(=O)NCCc1ccccc1)C2C(=O)O (stereo not drawn)	21*	2	0	5	-2	-2
CN(C)c1ccc(-c2csc(C(O)c3ccc(F)c(F)c3)n2)cc1 (stereo not drawn)	17*	·	4	3	·	2
CC(=O)NNC(=O)CCn1c2c(c3ccccc31)CCCC2	20*	7	-2	1	0	-5
COc1cc(CNc2ncnc3c2[nH]c2ccc(C)cc23)cc(OC)c1	37*	-5	22	-11	11	13
CN(C)CCCn1c(NCc2ccc3c(c2)OCO3)nc2ccccc21	18*	3	1	3	8	5
O=C1Nc2ccccc2/C1=C\C(=O)c1ccccc1	-5	-7	7	0	-3	·
Cc1ccccc1NC(=S)N1CCN(c2ccccc2)CC1	18*	8	-1	4	0	3
Cn1c(=O)c(NC2CCCCC2)c2c3c(cccc31)C(=O)c1ccccc1-2	-2	-7	8	0	·	·
O=[N+]([O-])c1ccc(-c2ccc(/C=N/O)o2)cc1	25*	·	-3	-8	2	2
O=C(/C=C/c1ccc(F)cc1)NC(=S)Nc1ccccc1O	-9	-18	-16	4	·	·
C[C@@H]1CN([C@@H](C)CO)C(=O)CCCn2cc(nn2)CO[C@H]1CN(C)C(=O)C1CC1	10	·	5	-3	·	·
SMILES	SIAE primary	HTRA1 inhibitor	ABHD4 inh	TCR-CD3 inh	pPAFAH inh	SIAE inh conf
N#Cc1ccc2nc(-c3ccc(CN4CCC(c5nc6ccccc6[nH]5)CC4)cc3)c(-c3ccccc3)nc2c1	-16	·	1	3	·	·
CCCCCCCCN1C(=O)[C@@H](CC(=O)NCC23CC4CC(CC(C4)C2)C3)C[C@@]2(C(=O)OC)C1=C[C@H](C(C)C)O[C@@H]2C1CC1	2	·	3	·	·	·
COC(=O)C1CN(Cc2ccccc2)CCS(=O)(=O)N1Cc1cn(Cc2ccc(Cl)cc2)nn1 (stereo not drawn)	4	·	2	·	·	·
O=C(Nc1ccc(Cl)cc1)Nc1nnc(-c2ccncc2)s1	5	-5	-4	1	1	·
Cc1ccc2[nH]c3c(NCc4ccco4)ncnc3c2c1	-5	-5	11	0	14	·
C=CC(=O)Nc1cccc(Oc2nc(Nc3ccc(N4CCN(C)CC4)cc3OC)ncc2Cl)c1	20*	·	13	0	·	16
O=C(NCC1CCCCC1)c1cc(S(=O)(=O)N2CCOCC2)ccc1F	79*	6	2	-3	8	-2
C[n+]1ccc2[nH]c3ccccc3c2c1	26*	·	-1	4	·	-6
COc1cc(C(C)=O)ccc1COc1ccc(C(=O)OCC(N)=O)cc1OC	-3	-18	-4	2	-2	·
COc1cccc(/C=C2\CC3(OC(=O)C4CCCCC4)CCCN2C3)c1 (stereo not drawn)	-1	·	-4	·	·	·
CCOc1ccc(-n2c(SCC(=O)Nc3ccc4c(c3)c3ccccc3n4CC)nnc2-c2cccnc2)cc1	-2	·	4	·	·	·
Cc1cccc(C)c1NC(=O)C1(C)CN(S(C)(=O)=O)CC(=O)N1C1CC1 (stereo not drawn)	2	·	2	-6	·	·
CCC(CC)c1nnc(NC(=O)CS(=O)(=O)c2ccccc2)s1	26*	5	2	8	7	5
COCCc1ccc(OC2(C)CCN(Cc3ccc(OC)c4ccccc34)C2)cc1 (stereo not drawn)	0	·	4	8	·	·
O=C(c1ccc(F)c(F)c1)N1CCCc2ccccc21	5	5	-5	7	1	·
COCCN(CCOC)C(=S)Nc1cc(S(=O)(=O)N(C)C)ccc1C	20*	-2	2	6	-3	-4
COc1ccc(NS(=O)(=O)c2cc(NC(=O)c3ccc(=O)[nH]c3)ccc2N2CCCC2)cc1	23*	0	6	3	12	2
CS(=O)(=O)Nc1ccc(C(=O)NCCSCc2ccccc2)cc1	2	-1	0	-3	3	·
CC(=O)Nc1c2c(nn1-c1cccc(Cl)c1)CS(=O)(=O)C2	18*	-1	3	2	2	-5
O=C(Nc1ccc(Cl)cc1)[C@@H]1[C@@H]2C(=O)N(c3cccc(F)c3)C(=O)[C@@H]2[C@H]2C=CC=NN21	-1	-17	-3	-6	3	·
O=C(CCCOc1ccc(Cl)cc1Cl)Nc1ccc(O)cc1C(=O)O	17*	-1	5	-12	9	-8
COCCCNC(=O)c1cc(Sc2ccc(F)cc2)nc2ccccc12	18*	5	-6	-3	11	1
CCOC(=O)[C@]12CCCCC/C=C\1N(CCc1ccc(Cl)cc1)C(=O)[C@H]2CC(=O)N1CCN(C(=O)C2CC2)CC1	2	·	-1	·	·	·
COc1ccc(C2=Nc3cccc4cccc(c34)N2)cc1	26*	5	5	5	-1	2

High-throughput results deposited in PubChem BioAssay by The Scripps Research Institute Molecular Screening Center.
